For data set [1], the system named is HCT-116. Nature of the data set: Antiproliferative activity against human HCT116 cells harboring PI3CA H1047R mutant after 72 hrs by MTT assay. Conditions: HCT-116, 72 h. Type of data set: functional, cell-based. The method, boiled down: (§1)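 Cells were grown as monolayers in DMEM + 10% FBS at 37 °C, 5% CO2, and seeded at 3000-5000/well, 24 h before dosing. They were exposed 72 h to final 10.0, 5.0, 1.0 and 0.5 μM. MTT (5 mg/mL in PBS) was then added for 4 h at 37 °C, formazan dissolved in DMSO and read at 570 nm. Three experiments in triplicate; IC50 derived from inhibition ratios.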

In data set [2] the test system is MCF7. Description: Antiproliferative activity against human MCF7 cells harboring PI3CA E545K mutant after 72 hrs by MTT assay. Type of data set: functional, cell-based. The following applies: MCF7, 72 h. A digest of the protocol:
as §1

The target of data set [3] is PI3-kinase p110-alpha/p85-alpha (Homo sapiens) (UniProt P27986+P42336). Nature of the data set: Ratio of BEZ235 IC50 to compound IC50 for P110alpha/p85alpha (unknown origin) using L-alpha-phosphatidylinositol as substrate after 40 mins by ATP depletion assay. Type of data set: protein-complex assay.
The target in data set [4] is PI3-kinase p110-alpha/p85-alpha (Homo sapiens, UniProt P42336). Nature of the data set: Inhibition of P110alpha/p85alpha (unknown origin) using L-alpha-phosphatidylinositol as substrate after 40 mins by ATP depletion assay. Type of data set: protein-complex assay.
PI3-kinase p110-alpha/p85-alpha, sequence (P27986 whole entry): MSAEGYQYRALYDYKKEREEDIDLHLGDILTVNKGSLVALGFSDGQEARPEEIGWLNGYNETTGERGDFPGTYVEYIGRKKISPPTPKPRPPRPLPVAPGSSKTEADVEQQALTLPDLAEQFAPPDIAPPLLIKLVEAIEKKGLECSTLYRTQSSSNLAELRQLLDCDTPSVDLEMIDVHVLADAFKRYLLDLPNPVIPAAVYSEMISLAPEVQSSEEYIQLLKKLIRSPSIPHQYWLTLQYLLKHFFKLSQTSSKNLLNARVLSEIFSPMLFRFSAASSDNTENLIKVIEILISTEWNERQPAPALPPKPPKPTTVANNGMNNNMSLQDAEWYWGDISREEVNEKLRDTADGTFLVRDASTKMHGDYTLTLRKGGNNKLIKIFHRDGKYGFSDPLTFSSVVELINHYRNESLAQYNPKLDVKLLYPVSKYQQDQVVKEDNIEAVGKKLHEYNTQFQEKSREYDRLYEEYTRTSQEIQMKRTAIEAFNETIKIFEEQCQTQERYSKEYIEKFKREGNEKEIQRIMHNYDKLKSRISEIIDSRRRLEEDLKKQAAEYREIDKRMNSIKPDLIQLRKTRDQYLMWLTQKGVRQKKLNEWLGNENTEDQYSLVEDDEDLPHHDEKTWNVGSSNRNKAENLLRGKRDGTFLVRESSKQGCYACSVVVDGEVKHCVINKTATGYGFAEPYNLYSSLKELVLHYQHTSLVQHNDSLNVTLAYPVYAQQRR
PI3-kinase p110-alpha/p85-alpha, sequence (P42336 whole entry): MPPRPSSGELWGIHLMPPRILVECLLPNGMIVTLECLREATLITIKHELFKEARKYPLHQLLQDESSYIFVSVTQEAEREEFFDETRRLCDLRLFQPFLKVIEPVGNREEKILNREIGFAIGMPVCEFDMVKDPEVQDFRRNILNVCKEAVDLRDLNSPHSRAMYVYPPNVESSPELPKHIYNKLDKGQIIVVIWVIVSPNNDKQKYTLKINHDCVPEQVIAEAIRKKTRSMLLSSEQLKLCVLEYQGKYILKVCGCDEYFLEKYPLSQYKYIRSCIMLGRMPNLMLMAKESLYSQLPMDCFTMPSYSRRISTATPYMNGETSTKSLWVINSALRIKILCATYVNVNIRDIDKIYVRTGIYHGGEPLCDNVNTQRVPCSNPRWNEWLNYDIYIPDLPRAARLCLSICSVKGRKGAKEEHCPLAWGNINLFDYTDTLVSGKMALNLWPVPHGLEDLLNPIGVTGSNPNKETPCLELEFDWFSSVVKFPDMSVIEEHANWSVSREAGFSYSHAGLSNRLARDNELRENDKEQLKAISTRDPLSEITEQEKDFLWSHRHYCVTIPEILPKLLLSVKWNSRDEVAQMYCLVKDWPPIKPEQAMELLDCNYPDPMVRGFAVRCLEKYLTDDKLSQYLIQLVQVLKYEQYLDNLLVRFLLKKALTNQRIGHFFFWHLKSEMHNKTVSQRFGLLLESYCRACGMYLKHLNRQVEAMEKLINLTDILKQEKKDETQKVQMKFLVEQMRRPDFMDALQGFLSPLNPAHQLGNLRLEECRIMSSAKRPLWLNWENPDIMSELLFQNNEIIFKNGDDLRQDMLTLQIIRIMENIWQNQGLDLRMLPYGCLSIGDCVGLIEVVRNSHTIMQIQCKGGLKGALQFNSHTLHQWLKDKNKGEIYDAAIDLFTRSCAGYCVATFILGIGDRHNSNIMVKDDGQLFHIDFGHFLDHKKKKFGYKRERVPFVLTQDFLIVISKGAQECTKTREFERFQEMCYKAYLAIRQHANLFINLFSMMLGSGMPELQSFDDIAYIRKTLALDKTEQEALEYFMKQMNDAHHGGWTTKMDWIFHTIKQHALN
Data set [5] concerns the target Serine/threonine-protein kinase mTOR (Homo sapiens, UniProt P42345). Nature of the data set: Inhibition of mTOR (unknown origin) using L-alpha-phosphatidylinositol as substrate after 40 mins by ATP depletion assay.
Data set [6] deals with PI3-kinase subunit gamma/Phosphoinositide 3-kinase regulatory subunit 5 (Homo sapiens, UniProt P48736). Nature of the data set: Inhibition of P110gamma/PIK3R5 (unknown origin) using L-alpha-phosphatidylinositol as substrate after 40 mins by ATP depletion assay. Type of data set: protein-complex assay.
PI3-kinase subunit gamma/Phosphoinositide 3-kinase regulatory subunit 5, sequence (P48736 whole entry): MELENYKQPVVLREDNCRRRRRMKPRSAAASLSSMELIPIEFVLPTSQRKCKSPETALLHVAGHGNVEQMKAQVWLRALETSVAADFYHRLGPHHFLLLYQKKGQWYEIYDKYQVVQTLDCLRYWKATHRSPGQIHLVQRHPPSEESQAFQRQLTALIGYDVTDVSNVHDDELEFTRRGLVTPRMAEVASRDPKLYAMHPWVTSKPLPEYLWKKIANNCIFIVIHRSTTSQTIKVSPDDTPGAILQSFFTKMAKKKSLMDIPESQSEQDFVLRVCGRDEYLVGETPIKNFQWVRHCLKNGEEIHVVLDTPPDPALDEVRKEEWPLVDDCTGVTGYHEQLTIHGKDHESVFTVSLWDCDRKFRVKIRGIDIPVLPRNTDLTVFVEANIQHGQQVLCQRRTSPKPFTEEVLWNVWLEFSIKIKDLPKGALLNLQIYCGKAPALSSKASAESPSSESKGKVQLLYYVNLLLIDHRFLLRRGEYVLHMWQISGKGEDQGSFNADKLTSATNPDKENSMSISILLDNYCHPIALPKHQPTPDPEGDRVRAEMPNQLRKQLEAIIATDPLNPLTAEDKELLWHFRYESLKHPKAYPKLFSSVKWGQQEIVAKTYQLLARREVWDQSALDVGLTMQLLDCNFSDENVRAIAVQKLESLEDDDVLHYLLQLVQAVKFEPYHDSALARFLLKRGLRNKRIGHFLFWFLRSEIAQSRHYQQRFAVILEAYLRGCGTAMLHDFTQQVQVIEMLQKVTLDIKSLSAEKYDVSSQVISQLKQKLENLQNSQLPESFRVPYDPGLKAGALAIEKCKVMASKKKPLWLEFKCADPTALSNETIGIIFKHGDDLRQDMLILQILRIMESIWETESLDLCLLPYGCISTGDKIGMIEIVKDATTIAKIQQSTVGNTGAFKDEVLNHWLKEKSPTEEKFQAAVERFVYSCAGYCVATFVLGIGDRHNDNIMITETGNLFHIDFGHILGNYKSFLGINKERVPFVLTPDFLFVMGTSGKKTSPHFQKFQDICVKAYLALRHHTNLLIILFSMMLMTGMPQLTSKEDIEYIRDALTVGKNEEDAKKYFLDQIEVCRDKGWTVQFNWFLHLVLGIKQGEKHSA
PI3-kinase subunit gamma/Phosphoinositide 3-kinase regulatory subunit 5, sequence (Q8WYR1 whole entry, further chain): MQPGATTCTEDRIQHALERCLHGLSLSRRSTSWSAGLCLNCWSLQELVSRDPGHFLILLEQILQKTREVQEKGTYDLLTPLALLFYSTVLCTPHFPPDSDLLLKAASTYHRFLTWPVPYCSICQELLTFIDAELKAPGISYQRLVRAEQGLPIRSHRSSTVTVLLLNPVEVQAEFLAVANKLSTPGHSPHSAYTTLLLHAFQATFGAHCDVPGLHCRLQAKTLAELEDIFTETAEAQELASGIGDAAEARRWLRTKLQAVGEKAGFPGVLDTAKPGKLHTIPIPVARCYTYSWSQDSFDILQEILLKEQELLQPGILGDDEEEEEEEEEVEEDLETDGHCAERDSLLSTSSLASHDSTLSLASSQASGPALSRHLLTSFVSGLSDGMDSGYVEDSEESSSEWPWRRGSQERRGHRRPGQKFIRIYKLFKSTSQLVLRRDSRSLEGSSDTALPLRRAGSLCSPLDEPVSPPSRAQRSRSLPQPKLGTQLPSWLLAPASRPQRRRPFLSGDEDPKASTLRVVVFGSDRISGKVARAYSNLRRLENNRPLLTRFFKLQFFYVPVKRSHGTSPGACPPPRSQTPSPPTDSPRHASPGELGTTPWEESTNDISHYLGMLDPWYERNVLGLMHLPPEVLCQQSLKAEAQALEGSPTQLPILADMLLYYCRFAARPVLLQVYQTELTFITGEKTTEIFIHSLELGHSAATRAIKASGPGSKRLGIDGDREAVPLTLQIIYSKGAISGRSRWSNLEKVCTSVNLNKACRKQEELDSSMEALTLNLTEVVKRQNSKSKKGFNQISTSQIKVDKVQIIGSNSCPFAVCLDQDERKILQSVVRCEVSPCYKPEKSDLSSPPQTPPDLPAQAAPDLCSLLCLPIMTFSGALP
Data set [7] deals with PI3-kinase p110-delta/p85-alpha (Homo sapiens, UniProt O00329). Nature of the data set: Inhibition of P110delta/p85alpha (unknown origin) using L-alpha-phosphatidylinositol as substrate after 40 mins by ATP depletion assay. Type of data set: protein-complex assay.
Data set [8] deals with PI3K p110 beta/p85 alpha (Homo sapiens, UniProt P42338). Nature of the data set: Inhibition of P110beta/p85alpha (unknown origin) using L-alpha-phosphatidylinositol as substrate after 40 mins by ATP depletion assay. Type of data set: protein-complex assay.
PI3K p110 beta/p85 alpha, sequence (P27986 whole entry): as the sequence (P27986 whole entry) above
PI3K p110 beta/p85 alpha, sequence (P42338 whole entry): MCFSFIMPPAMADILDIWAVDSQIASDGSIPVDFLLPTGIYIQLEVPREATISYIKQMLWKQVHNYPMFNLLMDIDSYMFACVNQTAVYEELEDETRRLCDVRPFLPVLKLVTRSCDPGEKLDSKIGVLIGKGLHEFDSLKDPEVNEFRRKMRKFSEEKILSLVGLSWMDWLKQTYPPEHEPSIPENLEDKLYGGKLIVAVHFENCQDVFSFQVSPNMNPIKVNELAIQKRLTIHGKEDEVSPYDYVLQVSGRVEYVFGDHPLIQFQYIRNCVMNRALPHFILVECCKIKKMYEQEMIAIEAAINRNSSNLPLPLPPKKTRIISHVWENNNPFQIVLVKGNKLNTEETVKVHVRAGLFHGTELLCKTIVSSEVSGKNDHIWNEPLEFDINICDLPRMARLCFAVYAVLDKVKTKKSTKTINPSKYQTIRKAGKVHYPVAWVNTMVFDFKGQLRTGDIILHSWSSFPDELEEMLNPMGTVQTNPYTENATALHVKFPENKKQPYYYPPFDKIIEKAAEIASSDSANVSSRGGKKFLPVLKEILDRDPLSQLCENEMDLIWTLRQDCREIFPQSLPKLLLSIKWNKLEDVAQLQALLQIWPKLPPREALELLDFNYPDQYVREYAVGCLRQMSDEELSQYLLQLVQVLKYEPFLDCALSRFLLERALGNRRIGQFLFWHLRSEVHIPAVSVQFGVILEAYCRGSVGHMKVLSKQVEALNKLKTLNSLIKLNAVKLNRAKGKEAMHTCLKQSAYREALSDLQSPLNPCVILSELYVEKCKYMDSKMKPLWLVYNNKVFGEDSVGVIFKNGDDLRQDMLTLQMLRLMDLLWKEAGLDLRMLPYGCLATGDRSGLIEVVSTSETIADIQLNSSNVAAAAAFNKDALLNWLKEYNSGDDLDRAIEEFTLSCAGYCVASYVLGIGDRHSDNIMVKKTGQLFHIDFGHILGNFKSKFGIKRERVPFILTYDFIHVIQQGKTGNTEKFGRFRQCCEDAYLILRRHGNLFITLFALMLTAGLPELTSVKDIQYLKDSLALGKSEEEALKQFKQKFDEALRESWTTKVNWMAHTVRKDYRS
For data set [9], the system named is CCRF S-180. Nature of the data set: Anticancer activity against mouse S180 cells homografted in mouse assessed as tumor growth inhibition at 20 mg/kg, po qd for 8 days measured on day 9 post dose relative to vehicle-treated control. Type of data set: functional. Conditions: CCRF S-180, po, read-out: TGI. The method, boiled down:
(§2)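 3×10^6 S-180 cells injected s.c. into mouse flank (mice 19.5 ± 1.8 g); randomized, 8 per group. Dosing began next day, oral once daily for 8 days in DMSO:PEG400:5% glucose injection (1:7:2, v/v/v); vehicle group got equal solvent volume. Mice sacrificed Day 9, tumors weighed, and tumor-weight inhibitory ratio calculated versus solvent group.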

In data set [10] the test system is CCRF S-180. Nature of the data set: Anticancer activity against mouse S180 cells homografted in mouse assessed as tumor growth inhibition at 40 mg/kg, po qd for 8 days measured on day 9 post dose relative to vehicle-treated control. The following applies: CCRF S-180, po, read-out: TGI. Type of data set: functional. The method, boiled down:
as §2

The subject of data set [11] is Mus musculus. Description: Toxicity in mouse S180 cells homografted mouse assessed as reduction of body weight at 20 to 40 mg/kg, po qd for 8 days. Type of data set: organism-based. The following applies: in vivo, 192 h. A digest of the protocol: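 S-180 sarcoma-bearing mice (3×10^6 cells s.c., flank; 8 per group) given oral doses once daily for 8 days in DMSO:PEG400:5% glucose injection (1:7:2, v/v/v), starting the day after implantation; solvent-only group as control. Body weight recorded daily through sacrifice on Day 9.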

As a reminder, the IC50 is the concentration that gives 50% inhibition. Low values mean greater potency in that assay, high ones weaker potency in that assay. In the case of `COc1ncc(-c2ccc3ncn([C@H]4CCNC4)c(=O)c3c2)cc1NS(=O)(=O)c1ccc(F)cc1`, the results for the concentration for half-maximal inhibition (IC50) in [1] and in [2] were 1460 nM and 2770 nM, respectively.
For the compound `COc1ncc(-c2ccc3ncn(Cc4ccncc4)c(=O)c3c2)cc1NS(=O)(=O)c1ccc(F)cc1`, the figures for the IC50 in data set [1] and in data set [2] were 2950 nM and 1840 nM, respectively.
On to `COc1ncc(-c2ccc3ncn([C@H]4CCN(C(=O)C5CCOCC5)C4)c(=O)c3c2)cc1NS(=O)(=O)c1ccc(F)cc1`, for which the IC50 in data set [1] was determined as 600 nM; in data set [2], 1620 nM.
With `COc1ncc(-c2ccc3ncn(C4CCN(C(C)=O)CC4)c(=O)c3c2)cc1NS(=O)(=O)c1ccc(F)cc1`, the IC50 in data set [1] was 1300 nM; in data set [2] it was 2630 nM.
For the compound `COc1ncc(-c2ccc3ncn(Cc4cccnc4)c(=O)c3c2)cc1NS(=O)(=O)c1ccc(F)cc1`, the IC50 amounted to 1290 nM in data set [1] and 1780 nM in [2].
In the case of `COc1ncc(-c2ccc3ncn([C@H]4CCN(CC5CC5)C4)c(=O)c3c2)cc1NS(=O)(=O)c1ccc(F)cc1`, the Ratio IC50 in [3] is 10. Moreover, the IC50 stood at 6.7 nM in data set [4]; 670 nM in data set [1]; 114 nM in data set [5]; 1030 nM in data set [2]; 181 nM in data set [6]; 21 nM in [7]. The same compound displayed an IC50 in data set [8] of 24 nM.
On to `COc1ccc(Cn2cnc3ccc(-c4cnc(OC)c(NS(=O)(=O)c5ccc(F)cc5)c4)cc3c2=O)cc1`, for which the IC50 in [1] was 2800 nM; in data set [2], 3340 nM.
On to `COc1ncc(-c2ccc3ncn([C@@H]4CCN(C(C)=O)C4)c(=O)c3c2)cc1NS(=O)(=O)c1ccc(F)cc1`, for which the results for the IC50 in data set [1] and in data set [2] were 4720 nM and 2450 nM, respectively.
The like results for `CCN(CC)CCn1cnc2ccc(-c3cnc(OC)c(NS(=O)(=O)c4ccc(F)cc4F)c3)cc2c1=O` were, in that order, 1030 nM and 2590 nM.
On to `COc1ncc(-c2ccc3ncn(Cc4ccccc4)c(=O)c3c2)cc1NS(=O)(=O)c1ccc(F)cc1`, for which the values for the IC50 in [1] and in data set [2] were 4740 nM and 5900 nM, respectively.
Turning to `COc1ncc(-c2ccc3ncn(C4CCN(C(=O)C5CC5)CC4)c(=O)c3c2)cc1NS(=O)(=O)c1ccc(F)cc1`, the half-inhibitory concentration (IC50) in [1] came to 1350 nM; in data set [2] it was 2730 nM.
In the case of `COc1ncc(-c2ccc3ncn([C@H]4CCN(C(=O)C5CC5)C4)c(=O)c3c2)cc1NS(=O)(=O)c1ccc(F)cc1`, the Ratio IC50 in [3] came out at 10. In addition, the IC50 in data set [4] worked out at 7.3 nM; in [1], 710 nM; in data set [5], 208 nM; in data set [2] it was 2360 nM; in [6], 116 nM; in [7], 106 nM. Besides, in data set [8], the concentration for half-maximal inhibition (IC50) came to 209 nM. The inhibition in vivo at 20 mg/kg in data set [9] is 34.5%. The inhibition in vivo at 40 mg/kg in data set [10] is 58%. In addition, in data set [11], the Activity result is “Toxic”.
Take `COc1ncc(-c2ccc3ncn([C@H]4CCN(C(=O)OC(C)(C)C)C4)c(=O)c3c2)cc1NS(=O)(=O)c1ccc(F)cc1`: the IC50 in data set [1] turned out to be 660 nM; in [2] it was 2730 nM.
As to `CCCCn1cnc2ccc(-c3cnc(OC)c(NS(=O)(=O)c4ccc(F)cc4)c3)cc2c1=O`, the IC50 in data set [1] was 4060 nM; in data set [2] it was 3930 nM.
Take `COc1ncc(-c2ccc3ncn(CCN4CCCC4)c(=O)c3c2)cc1NS(=O)(=O)c1ccc(F)cc1`: the IC50 in data set [1] was determined as 2640 nM; in data set [2] it was 3820 nM.
Take `Cn1c(=O)n(-c2ccc(C(C)(C)C#N)cc2)c2c3cc(-c4cnc5ccccc5c4)ccc3ncc21` [DACTOLISIB]: the IC50 worked out at 560 nM in data set [1] and 1090 nM in data set [2].
The like results for `COc1ncc(-c2ccc3ncn(CCN4CCOCC4)c(=O)c3c2)cc1NS(=O)(=O)c1ccc(F)cc1` were, in that order, 1820 nM and 3200 nM.
Take `COc1ncc(-c2ccc3ncn([C@@H]4CCN(C(=O)C5CC5)C4)c(=O)c3c2)cc1NS(=O)(=O)c1ccc(F)cc1`: the IC50 amounted to 6090 nM in [1] and 2260 nM in data set [2].
As for `COc1ncc(-c2ccc3ncn(C4CCN(C(=O)OC(C)(C)C)CC4)c(=O)c3c2)cc1NS(=O)(=O)c1ccc(F)cc1`, the IC50 came out at 1530 nM in data set [1] and 4360 nM in [2].
As for `COc1ncc(-c2ccc3ncn(CCN(C)C)c(=O)c3c2)cc1NS(=O)(=O)c1ccc(F)cc1`, the IC50 amounted to 2690 nM in [1] and 3720 nM in data set [2].
Consider `COc1ncc(-c2ccc3ncn(CCN4CCOCC4)c(=O)c3c2)cc1NS(=O)(=O)c1ccc(C)cc1`, for which the IC50 was found to be 1350 nM in data set [1] and 3480 nM in data set [2].
For the compound `CCN(CC)CCn1cnc2ccc(-c3cnc(OC)c(NS(=O)(=O)c4ccc(F)cc4)c3)cc2c1=O`, the IC50 in data set [1] worked out at 1200 nM; in data set [2], 2340 nM.
Take `COc1ncc(-c2ccc3ncn(CCN4CCCCC4)c(=O)c3c2)cc1NS(=O)(=O)c1ccc(F)cc1`: the IC50 in [1] was determined as 2750 nM; in data set [2] it was 2950 nM.
The like results for `COc1ncc(-c2ccc3ncn(-c4ccc(CN5CCN(C)CC5)cc4)c(=O)c3c2)cc1NS(=O)(=O)c1ccc(F)cc1` were, in that order, 1250 nM and 4600 nM.
Take `COc1ncc(-c2ccc3ncn(CCN4CCN(C)CC4)c(=O)c3c2)cc1NS(=O)(=O)c1ccc(F)cc1`: the IC50 in data set [1] is 1450 nM; in [2], 3000 nM.
Take `COc1ncc(-c2ccc3ncn(CCN4CCOCC4)c(=O)c3c2)cc1NS(=O)(=O)c1ccc(Cl)cc1`: the half-maximal inhibitory concentration (IC50) came out at 2020 nM in data set [1] and 4140 nM in data set [2].
Turning to `COc1ncc(-c2ccc3ncn(-c4ccc(CN5CCOCC5)cc4)c(=O)c3c2)cc1NS(=O)(=O)c1ccc(F)cc1`, the IC50 in data set [1] was 1420 nM; in data set [2], 3490 nM.
Take `COc1ncc(-c2ccc3ncn(C4CCN(C(=O)C5CCOCC5)CC4)c(=O)c3c2)cc1NS(=O)(=O)c1ccc(F)cc1`: the IC50 in [1] is 960 nM; in [2] it was 2900 nM.
On to `COc1ncc(-c2ccc3ncn(C4CCNCC4)c(=O)c3c2)cc1NS(=O)(=O)c1ccc(F)cc1`, for which the IC50 came out at 1150 nM in data set [1] and 1670 nM in data set [2].
As to `COc1ncc(-c2ccc3ncn([C@@H]4CCN(CC5CC5)C4)c(=O)c3c2)cc1NS(=O)(=O)c1ccc(F)cc1`, the IC50 is 4880 nM in [1] and 2030 nM in [2].
`COc1ncc(-c2ccc3ncn(C4CCN(CC5CC5)CC4)c(=O)c3c2)cc1NS(=O)(=O)c1ccc(F)cc1`: the IC50 in data set [1] was 1220 nM; in data set [2] it was 2260 nM.
The like results for `COc1ncc(-c2ccc3ncn([C@H]4CCN(C(C)=O)C4)c(=O)c3c2)cc1NS(=O)(=O)c1ccc(F)cc1` were, in that order, 1250 nM and 2520 nM.
